Data set [1] can be described thus: Dissociation constant, pKa of the compound. Type of data set: physicochemical. Summed up:
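Apparent pKa* measured in 66% aqueous dimethylformamide at 30° by potentiometric titration of monoperchlorate salts with 0.1 M NaOH, with pH recorded via a combination electrode on a recording titrator.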

Data set [2] concerns Mus musculus. Briefly: Analgesic activity in Swiss-Webster Royal Hart mouse at 20 to 100 mg/kg, po administered as aqueous solution by Haffner tail clamp test. It counts as functional, organism-based. Summed up: (§1)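 Male Swiss-Webster Royal Hart mice, groups of ten per dose level, doses up to 300 mg/kg per group. Water-soluble salts were given po or ip as aqueous solutions. Analgesia was tested by Haffner tail clamp and phenylquinone-induced writhing, anti-diarrheal effect as colonic propulsive motility, plus general behaviour observation.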

Data set [3] deals with Mus musculus. Briefly: Analgesic activity in Swiss-Webster Royal Hart mouse at 20 to 100 mg/kg, po administered as solution in 30% aqueous propylene glycol by Haffner tail clamp test. Type of data set: functional, organism-based. Summed up: (§2)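 Male Swiss-Webster Royal Hart mice, ten per dose level, doses up to 300 mg/kg per group. Salt was dissolved in 30% aqueous propylene glycol and dosed po or ip. Analgesia was tested by Haffner tail clamp and phenylquinone-induced writhing, anti-diarrheal effect as colonic propulsive motility.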

For data set [4], the system named is Mus musculus. Kind of data set: Analgesic activity in Swiss-Webster Royal Hart mouse at 20 to 100 mg/kg, po administered as aqueous solution by phenylquinone-induced writhing test. It counts as functional, organism-based. Summed up: as §1
A general note: Writhing tests count abdominal constrictions after an irritant is injected.

The test system of data set [5] is Mus musculus. Kind of data set: Analgesic activity in Swiss-Webster Royal Hart mouse at 20 to 100 mg/kg, po administered as solution in 30% aqueous propylene glycol by phenylquinone-induced writhing test. It counts as functional, organism-based. Summed up:
as §2

The test system of data set [6] is Mus musculus. Briefly: Antidiarrheal activity in Swiss-Webster Royal Hart mouse assessed as colonic propulsive motility at 20 to 100 mg/kg, po administered as aqueous solution. It counts as functional, organism-based. Summed up: as §1
The subject of data set [7] is Mus musculus. Kind of data set: Antidiarrheal activity in Swiss-Webster Royal Hart mouse assessed as colonic propulsive motility at 20 to 100 mg/kg, po administered as solution in 30% aqueous propylene glycol. It counts as functional, organism-based. Summed up:
as §2

The test system of data set [8] is Mus musculus. Briefly: Convulsant activity in Swiss-Webster Royal Hart mouse at 30 to 100 mg/kg, ip administered as aqueous solution. Type of data set: ADME, organism-based. Further details: dose 30-100 mg/kg, route intraperitoneal. Conditions: in vivo. Summed up: as §1
Data set [9] has as its system Mus musculus. Briefly: Convulsant activity in Swiss-Webster Royal Hart mouse at 100 to 300 mg/kg, ip administered as aqueous solution. It counts as ADME, organism-based. On the set-up: dose 100-300 mg/kg, route intraperitoneal. Conditions: in vivo. Summed up: as §1
In data set [10] the test system is Mus musculus. Kind of data set: Analgesic activity in sc dosed Swiss-Webster Royal Hart mouse after 30 mins by Haffner tail clamp test. It counts as functional. To be noted: 0.5 h.
The test system of data set [11] is Mus musculus. Kind of data set: Antidiarrheal activity in Swiss-Webster Royal Hart mouse assessed as decrease in colonic propulsive motility at 10 mg/kg, ip. Type of data set: functional, organism-based. Further details: dose 10 mg/kg.

Active and inactive are the calls of the source. The rule behind the calls is not given here.

The pKa is the negative logarithm of the acid dissociation constant. A higher pKa goes with a group that holds its proton tightly. With `COC1(c2ccccc2)C2CN(C)CC1CN(C)C2` (stereo not given), the pKa in data set [1] was determined as 11.7. The result in [2], in data set [3], in [4], in data set [5], in data set [6] and in data set [7] was inactive.
Consider `CC1(C)C2CCC1(CS(=O)(=O)O)C(=O)C2.CN1C[C@H]2CN(C)C[C@H](C1)[C@@]2(O)c1ccccc1`, for which the pKa in data set [1] came out at 11.7. Besides, the outcome in [2], in data set [3], in data set [4], in data set [5], in [6] and in data set [7] was inactive. For the same compound, the Activity entry in [8] is “Toxic”.
Consider `CCC(=O)OC1(c2ccccc2)C2CN(C)CC1CN(C)C2.CS(=O)(=O)O` (stereo not given), for which the pKa in data set [1] was determined as 11. In addition, the outcome in data set [2], in data set [3], in data set [4], in data set [5], in [6] and in data set [7] was inactive. In addition, the Activity result in [9] is given as “Toxic”.
For orientation: ED50 means the dose at which the effect has come halfway, by size or by number of responders. For the compound `CO[C@]1(c2ccccc2)[C@@H]2CCC[C@H]1CN(C)C2`, the ED50 in data set [10] was 3.9 mg/kg. Besides, the inhibition result in data set [11] was “Active”.

(Values after ChEMBL document CHEMBL3271960, “7-Aza analogs of the analgetic agent azabicyclane. Synthesis and pharmacologic analysis” (J Med Chem, 1976).)
